Measurements gathered from unrelated publications.
Protocols differ between the studies behind these lines.
SLCO1B3: Solute carrier organic anion transporter family member 1B3 (SLCO1B3, Homo sapiens, UniProt Q9NPD5)

COc1cc(C(=O)NC2CCN(C)CC2)c(F)cc1Nc1ncc(C(F)(F)F)c(Oc2cccc3c2C(=O)N(C)C3)n1  CL/F (human, plasma; oral, 200 mg, multiple doses, once daily, patients): 160 mL/min
Oc1ccc(-c2nc(N3CCC(c4ccccn4)C3)c3ccccc3n2)cc1 (centres unmarked)  microsomal CLint (metabolic stability; human, liver microsomes): 99 µL/min/mg
COc1ccnc(-c2nc3ccccn3c2N(C)c2ccc(F)cc2)c1  hepatocyte CLint (metabolic stability; rat, hepatocytes): > 300 µL/min/10⁶ cells
Cc1ccc(C(=O)N(CCCN)[C@@H](c2oc3cc(Cl)ccc3c(=O)c2Cc2ccccc2)C(C)C)cc1  clearance (human, plasma; intravenous, 4 mg/m², single dose, patients, infusion): 24.8 mL/min
CN(CCC(=O)O)C(=O)c1ccc2c(c1)CC[C@@H]1[C@@H]2CC[C@]2(C)C(c3cncc(F)c3)=CC[C@@H]12  IC50 (SLCO1B3; transporter uptake, inhibitor): 41 µM
O=C(O[C@H]1[C@@H]2C=CO[C@@H](O[C@@H]3O[C@H](CO)[C@@H](O)[C@H](O)[C@H]3O)[C@@H]2[C@@]2(CO)O[C@@H]12)c1ccc(O)cc1  Km (SLCO1B3; transporter uptake, substrate; HEK293; 5 min): 502 µM
C[C@H]1C[C@H]2[C@@H]3CCC4=CC(=O)C=C[C@]4(C)[C@@]3(Cl)[C@@H](O)C[C@]2(C)[C@@]1(O)C(=O)CO  IC50 (SLCO1B3; transporter uptake, inhibitor): 1.4 µM
Fc1ccc(Nc2c(Cn3cccn3)nc3ccccn23)cc1  hepatocyte CLint (metabolic stability; rat, hepatocytes): 51 µL/min/10⁶ cells
CN(C(=O)n1cnc(-c2ccc[n+]([O-])c2)c1)C1CCCCC1  inhibition (SLCO1B3; transporter uptake, inhibitor; HEK293; 1 µg/mL): 11%
c1cnc2ccc(Nc3nc(NC4CC4)c4nc[nH]c4n3)cc2c1  CL/F (human, plasma; oral, 50 mg/m², patients): 3180 mL/min
CN(c1ccc(F)cc1)c1c(-c2cccc(F)n2)nc2ccccn12  hepatocyte CLint (metabolic stability; rat, hepatocytes): > 300 µL/min/10⁶ cells
